Source: ChEMBL document CHEMBL1124443, “2'-Fluorinated isonucleosides. 1. Synthesis and biological activity of some methyl 2'-deoxy-2'-fluoro-2'-pyrimidinyl-D-arabinopyranosides” (J Med Chem, 1989)

What was measured:
Mus musculus [1] = assay: Percent increase in life span of leukemic mice administered, with compound at 100 mg/kgx5, intraperitoneally; assay type: functional; settings: ip, route intraperitoneal
Method in brief: (§1)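 Female DBA/2 mice (19–20 g) received 10^6 L1210 cells ip on day 0. Drug was given ip once daily for 5 consecutive days starting day 1. Survival was monitored daily. % ILS was derived from mean survival versus untreated mice.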

Mus musculus [2] = assay: Percent increase in life span of leukemic mice administered, with compound at 50 mg/kgx5, intraperitoneally; assay type: functional; settings: ip, route intraperitoneal; method in brief: as §1
[3] = Therapeutic effect of compound (25 mkdx3) on mice with L1210/5-FU leukemia; No effect; settings: mouse
Mus musculus [4] = assay: Percent increase in life span of leukemic mice administered, with compound at 25 mkdx3, on days 1,3,6; assay type: functional
Method in brief: (§2)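 L1210 cells (10^6) were implanted ip on day 0 in female DBA/2 mice. Dosing was 5 or 25 mg/kg/day on days 1, 3 and 6 (3 doses). Daily survival monitoring; % increase in life span versus untreated controls.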

Mus musculus [5] = assay: Percent increase in life span of leukemic mice administered, with compound at 5 mkdx3, on days 1,3,6; assay type: functional; method in brief: as §2
Mus musculus [6] = species: Mus musculus; assay: Weight loss in mice treated with compound at 100 mkdx5; assay type: functional
Method in brief: (§3)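 Female DBA/2 mice (19–20 g) bearing ip L1210 leukemia (10^6 cells, day 0) were dosed ip daily for 5 consecutive days starting on day 1. Mice were weighed daily, and weight loss was recorded as body weight in g.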

Mus musculus [7] = species: Mus musculus; assay: Weight loss in mice treated with compound at 200 mkdx5; assay type: functional; method in brief: as §3
Mus musculus [8] = species: Mus musculus; assay: Weight loss in mice treated with compound at 50 mkdx5; assay type: functional; method in brief: as §3

Row | Structure (SMILES) | ILS at 100 mg/kg (Mus musculus [1]) [%] | ILS at 50 mg/kg (Mus musculus [2]) [%] | ILS [3] | ILS (Mus musculus [4]) [%] | ILS (Mus musculus [5]) [%] | Weight loss (Mus musculus [6]) [g] | Weight loss (Mus musculus [7]) [g] | Weight loss (Mus musculus [8]) [g]
1 | Nc1ccn([C@@H]2O[C@H](CO)[C@@H](O)[C@@H]2O)c(=O)n1 [CYTARABINE] | 126 | 104 |  |  |  |  |  | 
2 | O=c1[nH]cc(F)c(=O)[nH]1 [FLUOROURACIL] |  |  | No effect | 88 | 41 | 14 | 14 | 14
